Source: publication PMC6663923 (Acta Pharmaceutica Sinica. B, 2019)
Where two headings read alike, the source gives them in different places. Each block holds one compound with its values, some of them ahead of it.

Experiments:
[1] = molecular target: T1, recombinant LSD1 (Homo sapiens, UniProt O60341); assay: LSD1 enzymatic assay; assay type: biochemical
[2] = molecular target: T1, recombinant LSD1; assay: Reversibility analysis; assay type: biochemical; settings: 80-fold dilution
Summary of the method: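 Recombinant LSD1 (2.5 μg) was preincubated for 1 h with the test compound (312.5 μmol/L), a reference inhibitor (600 μmol/L) or DMSO. Aliquots were then diluted 80-fold into HRP-coupled assay solution containing substrate and coupling reagents, and residual demethylase activity was measured.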

[3] = system: glioma stem cells (GSCs); settings: cited from earlier work

SMILES: C#CCSc1nc(Sc2nnnn2-c2ccccc2)c2nnn(Cc3ccc(OC)cc3)c2n1 [Compound 15y]
- IC50 ([1]; LSD1 IC50, recombinant LSD1): 140 nM

SMILES: O=C(O)c1ccc(CN2CCC(CN[C@@H]3C[C@H]3c3ccccc3)CC2)cc1 [GSK2879552]
- reversibility of LSD1 inhibition (in words) [2]: failed to recover the activity of LSD1

SMILES: NC1CC1c1cccc(OCC[C@H](NC(=O)c2ccccc2)C(=O)NCc2ccccc2)c1 (stereo partly drawn) [NCL-1]
- cell viability of GSCs (in words) [3]: significantly reduced the cell viability

SMILES: CCCSc1nc(Sc2nc3ccccc3s2)c2nnn(CCOCCO)c2n1 [Compound 8l]
- LSD1 inhibitory effect (in words) ([1]; recombinant LSD1): moderate inhibitory effect

Results, then the compound that gave them:

- IC50 ([1]; read-out: LSD1 IC50, recombinant LSD1): 55 nM
SMILES: C#CCSc1nc(Sc2nnnn2-c2ccccc2)c2nnn(Cc3ccc(C(C)C)cc3)c2n1 [Compound 15x]

- IC50 ([1]; LSD1 IC50, recombinant LSD1): > 10000 nM
SMILES: OCCNc1cc(Sc2nnnn2-c2ccccc2)nc(SCc2ccccc2)n1 [Compound 22b, 2-((2-(Benzylthio)-6-((1-phenyl-1H-tetrazol-5-yl)thio)pyrimidin-4-yl)amino)ethan-1-ol]
